Values after ≈ are worked out from the molar mass of the structure shown.
Assays:
[1] = test system: Trichoderma viride; assay: Antifungal activity against Trichoderma viride IAM 5061 incubated for 72 hrs followed by serial sub-cultivation for 72 hrs by serial dilution technique; type: functional; settings: IAM 5061, 72 h
How it was run: (§1)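 MFC: material from 72 h malt broth microdilution wells was serially sub-cultured into fresh broth plates and incubated a further 72 h at 28 °C. Fungicidal concentration is taken from growth after sub-culture. Duplicate, repeated three times.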

[2] = test system: Listeria monocytogenes; assay: Antibacterial activity against Listeria monocytogenes NCTC 7973 incubated for 24 hrs followed by serial sub-cultivation for 24 hrs by microdilution; type: functional; settings: NCTC 7973, 24 h
How it was run: (§2)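 MBC: after the 24 h LB broth microdilution (1.0 × 10⁴ CFU per well, 160 rpm), wells were serially sub-cultured into fresh broth plates and incubated a further 24 h. MBC is the lowest concentration with no visible growth, taken as 99.5% killing of the original inoculum. Duplicate, repeated three times.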

[3] = test system: Aspergillus fumigatus; assay: Antifungal activity against Aspergillus fumigatus isolated from human incubated for 72 hrs followed by serial sub-cultivation for 72 hrs by serial dilution technique; type: functional; how it was run: as §1
[4] = test system: Candida albicans; assay: Ratio of bifonazole to compound for Candida albicans isolated from human; type: functional
[5] = test system: Talaromyces funiculosus; assay: Ratio of bifonazole to compound for Penicillium funiculosum ATCC 36839; type: functional
[6] = test system: Listeria monocytogenes; assay: Antibacterial activity against Listeria monocytogenes NCTC 7973 after 24 hrs by microdilution method; type: functional; settings: NCTC 7973, 24 h
How it was run: (§3)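 Broth microdilution in 96-well plates. Bacterial suspensions were adjusted in sterile saline to 1.0 × 10⁵ CFU/ml, prepared daily and kept at 4 °C. Compound was added to LB broth with 1.0 × 10⁴ CFU per well and shaken at 160 rpm for 24 h at […] (so in the source). MIC is the lowest concentration with no visible growth under a binocular microscope. OD655 was also read. Duplicate, repeated three times.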

[7] = test system: Escherichia coli; assay: Antibacterial activity against Escherichia coli ATCC 35210 after 24 hrs by microdilution method; type: functional; settings: ATCC 35210, 24 h; how it was run: as §3
[8] = test system: Talaromyces funiculosus; assay: Antifungal activity against Penicillium funiculosum ATCC 36839 incubated for 72 hrs followed by serial sub-cultivation for 72 hrs by serial dilution technique; type: functional; settings: ATCC 36839, 72 h; how it was run: as §1
[9] = test system: Pseudomonas aeruginosa; assay: Antibacterial activity against Pseudomonas aeruginosa ATCC 27853 after 24 hrs by microdilution method; type: functional; settings: ATCC 27853, 24 h; how it was run: as §3
[10] = test system: Trichoderma viride; assay: Antifungal activity against Trichoderma viride IAM 5061 after 72 hrs by serial dilution technique; type: functional; settings: IAM 5061, 72 h
How it was run: (§4)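 Modified microdilution in 96-well plates. Fungi were kept on malt agar at 4 °C. Spores were washed off in sterile 0.85% saline with 0.1% Tween 80. Compounds were dissolved at 1 mg/ml in 5% DMSO with 0.1% Tween 80 and added to malt broth with inoculum. Plates were shaken at 160 rpm for 72 h at 28 °C. Duplicate, repeated three times.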

[11] = test system: Trichoderma viride; assay: Ratio of bifonazole to compound for Trichoderma viride IAM 5061; type: functional
[12] = test system: Penicillium ochrochloron; assay: Antifungal activity against Penicillium ochrochloron ATCC 9112 incubated for 72 hrs followed by serial sub-cultivation for 72 hrs by serial dilution technique; type: functional; settings: ATCC 9112, 72 h; how it was run: as §1
[13] = test system: Bacillus cereus; assay: Antibacterial activity against clinical isolate of Bacillus cereus incubated for 24 hrs followed by serial sub-cultivation for 24 hrs by microdilution; type: functional; how it was run: as §2
[14] = test system: Salmonella typhimurium; assay: Antibacterial activity against Salmonella Typhimurium ATCC 13311 incubated for 24 hrs followed by serial sub-cultivation for 24 hrs by microdilution; type: functional, Salmonella enterica subsp. enterica serovar Typhimurium; settings: Salmonella enterica, ATCC 13311, 24 h; how it was run: as §2
[15] = test system: Talaromyces funiculosus; assay: Antifungal activity against Penicillium funiculosum ATCC 36839 after 72 hrs by serial dilution technique; type: functional; settings: ATCC 36839, 72 h; how it was run: as §4
[16] = test system: Enterococcus faecalis; assay: Antibacterial activity against Enterococcus faecalis isolated from human after 24 hrs by microdilution method; type: functional; how it was run: as §3
[17] = test system: Penicillium ochrochloron; assay: Antifungal activity against Penicillium ochrochloron ATCC 9112 after 72 hrs by serial dilution technique; type: functional; settings: ATCC 9112, 72 h; how it was run: as §4
[18] = test system: Pseudomonas aeruginosa; assay: Antibacterial activity against Pseudomonas aeruginosa ATCC 27853 incubated for 24 hrs followed by serial sub-cultivation for 24 hrs by microdilution; type: functional; settings: ATCC 27853, 24 h; how it was run: as §2
[19] = test system: Aspergillus niger; assay: Ratio of bifonazole to compound for Aspergillus niger ATCC 6275; type: functional
[20] = test system: Aspergillus ochraceus; assay: Antifungal activity against Aspergillus ochraceus ATCC 12066 after 72 hrs by serial dilution technique; type: functional; settings: ATCC 12066, 72 h; how it was run: as §4
[21] = test system: Aspergillus niger; assay: Antifungal activity against Aspergillus niger ATCC 6275 incubated for 72 hrs followed by serial sub-cultivation for 72 hrs by serial dilution technique; type: functional; settings: ATCC 6275, 72 h; how it was run: as §1
[22] = test system: Candida albicans; assay: Antifungal activity against Candida albicans isolated from human after 72 hrs by serial dilution technique; type: functional; how it was run: as §4
[23] = test system: Bacillus cereus; assay: Antibacterial activity against clinical isolate of Bacillus cereus after 24 hrs by microdilution method; type: functional; how it was run: as §3
[24] = test system: Aspergillus flavus; assay: Antifungal activity against Aspergillus flavus ATCC 9643 after 72 hrs by serial dilution technique; type: functional; settings: ATCC 9643, 72 h; how it was run: as §4
[25] = test system: Aspergillus ochraceus; assay: Antifungal activity against Aspergillus ochraceus after 72 hrs by serial dilution technique
[26] = test system: Candida albicans; assay: Antifungal activity against Candida albicans isolated from human incubated for 72 hrs followed by serial sub-cultivation for 72 hrs by serial dilution technique; type: functional; how it was run: as §1
[27] = test system: Aspergillus niger; assay: Antifungal activity against Aspergillus niger ATCC 6275 after 72 hrs by serial dilution technique; type: functional; settings: ATCC 6275, 72 h; how it was run: as §4
[28] = test system: Micrococcus flavus; assay: Antibacterial activity against Micrococcus flavus ATCC 10240 after 24 hrs by microdilution method; type: functional; settings: ATCC 10240, 24 h; how it was run: as §3
[29] = test system: Enterococcus faecalis; assay: Antibacterial activity against Enterococcus faecalis isolated from human incubated for 24 hrs followed by serial sub-cultivation for 24 hrs by microdilution; type: functional; how it was run: as §2
[30] = test system: Staphylococcus aureus; assay: Antibacterial activity against Staphylococcus aureus ATCC 6538 incubated for 24 hrs followed by serial sub-cultivation for 24 hrs by microdilution method; type: functional; settings: ATCC 6538, 24 h; how it was run: as §2
[31] = test system: Penicillium ochrochloron; assay: Ratio of bifonazole to compound for Penicillium ochrochloron ATCC 9112; type: functional
[32] = test system: Aspergillus ochraceus; assay: Antifungal activity against Aspergillus ochraceus ATCC 12066 incubated for 72 hrs followed by serial sub-cultivation for 72 hrs by serial dilution technique; type: functional; settings: ATCC 12066, 72 h; how it was run: as §1
[33] = test system: Aspergillus fumigatus; assay: Ratio of ketoconazole to compound for Aspergillus fumigatus isolated from human; type: functional
[34] = test system: Pseudomonas aeruginosa; assay: Ratio of ampicillin MIC to compound MIC for Pseudomonas aeruginosa ATCC 27853; type: functional
[35] = test system: Salmonella typhimurium; assay: Antibacterial activity against Salmonella Typhimurium ATCC 13311 after 24 hrs by microdilution method; type: functional, Salmonella enterica subsp. enterica serovar Typhimurium; settings: Salmonella enterica, ATCC 13311, 24 h; how it was run: as §3
[36] = test system: Escherichia coli; assay: Antibacterial activity against Escherichia coli ATCC 35210 incubated for 24 hrs followed by serial sub-cultivation for 24 hrs by microdilution; type: functional; settings: ATCC 35210, 24 h; how it was run: as §2
[37] = test system: Aspergillus ochraceus; assay: Ratio of bifonazole to compound for Aspergillus ochraceus ATCC 12066; type: functional
[38] = test system: Staphylococcus aureus; assay: Antibacterial activity against Staphylococcus aureus ATCC 6538 after 24 hrs by microdilution method; type: functional; settings: ATCC 6538, 24 h; how it was run: as §3
[39] = test system: Micrococcus flavus; assay: Antibacterial activity against Micrococcus flavus ATCC 10240 incubated for 24 hrs followed by serial sub-cultivation for 24 hrs by microdilution; type: functional; settings: ATCC 10240, 24 h; how it was run: as §2
[40] = test system: Penicillium ochrochloron; assay: Ratio of ketoconazole to compound for Penicillium ochrochloron ATCC 9112; type: functional
[41] = test system: Aspergillus ochraceus; assay: Ratio of ketoconazole to compound for Aspergillus ochraceus ATCC 12066; type: functional
[42] = test system: Aspergillus flavus; assay: Antifungal activity against Aspergillus flavus ATCC 9643 incubated for 72 hrs followed by serial sub-cultivation for 72 hrs by serial dilution technique; type: functional; settings: ATCC 9643, 72 h; how it was run: as §1
[43] = test system: Candida albicans; assay: Ratio of ketoconazole to compound for Candida albicans isolated from human; type: functional

Work on CNc1nc(C)c(C(=O)/C=C/c2ccc(F)cc2)s1 yielded an MFC [1] of 90.6 µM (≈ 25 µg/mL), an MBC [2] of 90.6 µM (≈ 25 µg/mL) and an MFC [3] of 72.5 µM (≈ 20 µg/mL). The Ratio [4] was 10, the Ratio [5] was 10 and the MIC [6] was 90.6 µM (≈ 25 µg/mL). It also gave an MIC [7] of 54.3 µM (≈ 15 µg/mL), an MFC [8] of 72.5 µM (≈ 20 µg/mL) and an MIC [9] of 72.5 µM (≈ 20 µg/mL). For the same molecule, the MIC [10] was 72.5 µM (≈ 20 µg/mL), the Ratio [11] was 10 and the MFC [12] was 72.5 µM (≈ 20 µg/mL). The MBC [13] was 54.3 µM (≈ 15 µg/mL), the MBC [14] was 72.5 µM (≈ 20 µg/mL) and the MIC [15] was 36.2 µM (≈ 10 µg/mL). For the same molecule, the MIC [16] was 54.3 µM (≈ 15 µg/mL), the MIC [17] was 36.2 µM (≈ 10 µg/mL) and the MBC [18] was 111 µM (≈ 30.6 µg/mL). It also gave a Ratio [19] of 10, an MIC [20] of 36.2 µM (≈ 10 µg/mL) and an MFC [21] of 72.5 µM (≈ 20 µg/mL). The MIC [22] was 72.5 µM (≈ 20 µg/mL), the MIC [23] was 36.2 µM (≈ 10 µg/mL) and the MIC [24] was 36.2 µM (≈ 10 µg/mL). It also gave an MIC [25] of 36.2 µM (≈ 10 µg/mL), an MFC [26] of 90.6 µM (≈ 25 µg/mL) and an MIC [27] of 36.2 µM (≈ 10 µg/mL). For the same molecule, the MIC [28] was 32.6 µM (≈ 9.01 µg/mL), the MBC [29] was 72.5 µM (≈ 20 µg/mL) and the MBC [30] was 72.5 µM (≈ 20 µg/mL). The Ratio [31] was 10, the MFC [32] was 72.5 µM (≈ 20 µg/mL) and the Ratio [33] was 10. For the same molecule, the Ratio [34] was 10, the MIC [35] was 54.3 µM (≈ 15 µg/mL) and the MBC [36] was 72.5 µM (≈ 20 µg/mL). For the same molecule, the Ratio [37] was 10, the MIC [38] was 72.5 µM (≈ 20 µg/mL) and the MBC [39] was 72.5 µM (≈ 20 µg/mL). It also gave a Ratio [40] of 10, a Ratio [41] of 10 and an MFC [42] of 90.6 µM (≈ 25 µg/mL). For the same molecule, the Ratio [43] was 10.
For CN[C@@H]1[C@H](O[C@H]2[C@H](O[C@H]3[C@H](O)[C@@H](O)[C@H](N=C(N)N)[C@@H](O)[C@@H]3N=C(N)N)O[C@@H](C)[C@]2(O)C=O)O[C@@H](CO)[C@H](O)[C@H]1O [STREPTOMYCIN], the MBC [2] was 516 µM (≈ 300 µg/mL), the MIC [6] was 258 µM (≈ 150 µg/mL) and the MIC [7] was 172 µM (≈ 100 µg/mL). The MIC [9] was 172 µM (≈ 100 µg/mL), the MBC [13] was 86 µM (≈ 50 µg/mL) and the MBC [14] was 344 µM (≈ 200 µg/mL). The MIC [16] was 43 µM (≈ 25 µg/mL), the MBC [18] was 344 µM (≈ 200 µg/mL) and the MIC [23] was 43 µM (≈ 25 µg/mL). It also gave an MIC [28] of 86 µM (≈ 50 µg/mL), an MBC [29] of 86 µM (≈ 50 µg/mL) and an MBC [30] of 344 µM (≈ 200 µg/mL). The MIC [35] was 172 µM (≈ 100 µg/mL), the MBC [36] was 344 µM (≈ 200 µg/mL) and the MIC [38] was 172 µM (≈ 100 µg/mL). For the same molecule, the MBC [39] was 172 µM (≈ 100 µg/mL).
